Assay results: ChEMBL document CHEMBL1137702, “Identification of hydrolytically stable and selective P2Y(1) receptor agonists” (Eur J Med Chem, 2009)
Active and inactive are the calls of the source. The rule behind the calls is not given here.

Legend:
[1] = Stability at 77 ug/ml after 30 mins by HPLC in presence of calf intestine alkaline phosphatase; format: ADME; details: cattle, isolated protein, 0.5 h
P2Y purinoceptor 1 = P2Y purinoceptor 1 (Meleagris gallopavo, UniProt P49652); assay: Agonist activity at turkey P2Y1 receptor expressed in human 1321N1 cells assessed as increase in intracellular calcium concentration by dual-excitation spectrofluorimetric analysis; format: functional, cell-based
Chain of P2Y purinoceptor 1 (P49652 whole entry): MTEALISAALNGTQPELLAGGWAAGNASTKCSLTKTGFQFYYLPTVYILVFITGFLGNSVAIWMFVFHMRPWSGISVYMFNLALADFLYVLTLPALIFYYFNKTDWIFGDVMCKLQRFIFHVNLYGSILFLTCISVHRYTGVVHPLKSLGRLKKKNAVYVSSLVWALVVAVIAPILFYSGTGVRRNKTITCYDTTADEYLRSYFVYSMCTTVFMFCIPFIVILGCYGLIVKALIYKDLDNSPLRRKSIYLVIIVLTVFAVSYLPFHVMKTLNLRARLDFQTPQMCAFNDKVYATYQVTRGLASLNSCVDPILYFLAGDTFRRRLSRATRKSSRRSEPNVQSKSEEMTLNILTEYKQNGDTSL

[2] = biological target: T1, Ectonucleotide pyrophosphatase/phosphodiesterase family member 3 (Homo sapiens) (UniProt O14638); assay: Inhibition of human NPP3 expressed in human 293T cells; format: cell-based
T1 sequence (whole entry): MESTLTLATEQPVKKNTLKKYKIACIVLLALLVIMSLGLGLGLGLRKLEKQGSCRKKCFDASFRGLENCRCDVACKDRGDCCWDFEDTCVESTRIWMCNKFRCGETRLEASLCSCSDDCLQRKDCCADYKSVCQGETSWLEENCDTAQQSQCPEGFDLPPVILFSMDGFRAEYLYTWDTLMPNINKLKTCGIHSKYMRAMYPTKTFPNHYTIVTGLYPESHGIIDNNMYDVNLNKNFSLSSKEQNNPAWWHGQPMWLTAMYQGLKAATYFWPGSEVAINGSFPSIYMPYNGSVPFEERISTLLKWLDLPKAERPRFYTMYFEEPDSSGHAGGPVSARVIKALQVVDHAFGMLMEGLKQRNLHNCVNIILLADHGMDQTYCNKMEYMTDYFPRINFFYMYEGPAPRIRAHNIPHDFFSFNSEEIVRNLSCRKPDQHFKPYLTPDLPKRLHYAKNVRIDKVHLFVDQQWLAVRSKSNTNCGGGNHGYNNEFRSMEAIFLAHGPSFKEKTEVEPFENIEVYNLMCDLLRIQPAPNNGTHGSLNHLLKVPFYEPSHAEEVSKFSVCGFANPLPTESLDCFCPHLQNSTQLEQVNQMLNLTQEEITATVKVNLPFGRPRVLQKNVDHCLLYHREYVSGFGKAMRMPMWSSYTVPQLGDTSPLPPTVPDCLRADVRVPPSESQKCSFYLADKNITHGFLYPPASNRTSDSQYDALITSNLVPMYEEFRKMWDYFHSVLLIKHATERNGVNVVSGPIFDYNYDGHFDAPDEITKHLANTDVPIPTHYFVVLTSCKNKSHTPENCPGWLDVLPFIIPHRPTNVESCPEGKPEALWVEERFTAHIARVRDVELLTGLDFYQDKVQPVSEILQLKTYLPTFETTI

[3] = biological target: P2Y purinoceptor 6 (Rattus norvegicus) (UniProt Q63371); assay: Antagonist activity at rat P2Y6 receptor expressed in human 1321N1 cells assessed as inhibition of UDP-induced increase in intracellular calcium concentration by dual-excitation spectrofluorimetric analysis; format: functional, cell-based
Chain of P2Y purinoceptor 6 (Rattus norvegicus) (Q63371 whole entry): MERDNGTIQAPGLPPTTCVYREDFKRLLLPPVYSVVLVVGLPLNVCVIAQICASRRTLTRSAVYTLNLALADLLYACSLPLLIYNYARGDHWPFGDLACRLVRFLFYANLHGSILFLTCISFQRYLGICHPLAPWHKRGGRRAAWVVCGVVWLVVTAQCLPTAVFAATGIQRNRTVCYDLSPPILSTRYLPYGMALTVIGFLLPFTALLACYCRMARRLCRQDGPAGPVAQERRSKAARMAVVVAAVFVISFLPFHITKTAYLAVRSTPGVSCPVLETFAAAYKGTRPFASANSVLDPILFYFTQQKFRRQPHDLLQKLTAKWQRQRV
Method in brief: (§1)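 Fura-2-loaded suspensions of stably transfected 1321N1 cells were assayed at 37 °C in HEPES-buffered saline pH 7.4 with 1 mM Ca2+ and Mg2+. […] [Ca2+]i was read by dual-excitation spectrofluorometry.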

P2Y purinoceptor 2 [4] = biological target: T2, P2Y purinoceptor 2 (Homo sapiens, UniProt P41231); assay: Antagonist activity at human P2Y2 receptor expressed in human 1321N1 cells assessed as inhibition of UTP-induced increase in intracellular calcium concentration by dual-excitation spectrofluorimetric analysis; format: functional, cell-based; method in brief: as §1
T2 sequence (P41231 whole entry): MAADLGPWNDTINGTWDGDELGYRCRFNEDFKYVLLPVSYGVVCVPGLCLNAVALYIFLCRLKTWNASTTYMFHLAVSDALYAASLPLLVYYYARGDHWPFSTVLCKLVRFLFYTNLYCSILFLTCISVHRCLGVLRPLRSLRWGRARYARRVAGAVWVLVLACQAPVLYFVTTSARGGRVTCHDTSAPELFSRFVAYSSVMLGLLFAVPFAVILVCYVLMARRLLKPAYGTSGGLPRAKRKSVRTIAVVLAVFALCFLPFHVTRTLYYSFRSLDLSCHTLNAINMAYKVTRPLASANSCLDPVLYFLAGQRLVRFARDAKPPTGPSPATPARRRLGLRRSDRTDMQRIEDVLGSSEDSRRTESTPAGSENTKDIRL

[5] = biological target: P2Y purinoceptor 1 (Meleagris gallopavo) (UniProt P49652); assay: Antagonist activity at turkey P2Y1 receptor expressed in human 1321N1 cells assessed as inhibition of 2-MeS-ADP-induced increase in intracellular calcium concentration by dual-excitation spectrofluorimetric analysis; format: functional, cell-based; method in brief: as §1
Chain of P2Y purinoceptor 1 (Meleagris gallopavo) (P49652 whole entry): as the sequence (P49652 whole entry) above

[6] = biological target: T3, Ectonucleoside triphosphate diphosphohydrolase 2 (Homo sapiens) (UniProt Q9Y5L3); assay: Inhibition of human NTPDase 2 expressed in human 293T cells; format: cell-based
T3 sequence (whole entry): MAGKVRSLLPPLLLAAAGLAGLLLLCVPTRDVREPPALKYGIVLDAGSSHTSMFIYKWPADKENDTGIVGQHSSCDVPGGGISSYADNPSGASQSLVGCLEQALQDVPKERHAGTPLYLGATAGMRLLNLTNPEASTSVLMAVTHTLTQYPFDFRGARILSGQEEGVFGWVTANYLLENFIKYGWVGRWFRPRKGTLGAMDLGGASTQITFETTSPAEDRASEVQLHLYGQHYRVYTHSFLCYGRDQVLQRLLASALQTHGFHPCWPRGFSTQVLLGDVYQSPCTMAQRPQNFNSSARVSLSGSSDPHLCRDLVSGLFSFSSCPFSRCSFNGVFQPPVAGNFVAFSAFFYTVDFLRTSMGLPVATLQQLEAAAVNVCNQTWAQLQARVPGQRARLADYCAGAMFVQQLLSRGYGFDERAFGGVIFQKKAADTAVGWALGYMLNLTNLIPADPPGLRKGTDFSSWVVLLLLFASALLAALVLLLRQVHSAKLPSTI

P2Y purinoceptor 2 [7] = biological target: T2, P2Y purinoceptor 2; assay: Agonist activity at human P2Y2 receptor expressed in human 1321N1 cells assessed as increase in intracellular calcium concentration by dual-excitation spectrofluorimetric analysis; format: functional, cell-based
Method in brief: (§2)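 1321N1 astrocytoma cells stably expressing the receptor (turkey P2Y1, human P2Y2, human P2Y4, rat P2Y6) were grown with G-418 selection. Fura-2-loaded cell suspensions were exposed at 37 °C in 10 mM HEPES-buffered saline pH 7.4 with 1 mM CaCl2 and 1 mM MgCl2. Peak [Ca2+]i rise was measured over a range of concentrations to derive EC50.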

Serum = assay: Metabolic stability in human serum assessed as hydrolysis half life at 0.25 mM measured for 4 days by HPLC; format: ADME, cell-free; details: 96 h, 250 µM
Method in brief: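 Human serum (healthy donors; clotted 12 h at 4 °C, spun 1500 × g, stored −80 °C) diluted with RPMI-1640, incubated with 0.25 mM nucleotide at 37 °C for 1–96 h. Stopped with HCl, neutralized with KOH, analysed by C18 HPLC (KH2PO4 pH 4.5/acetonitrile). t1/2 from peak-area change.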

[8] = Dissociation constant, pKa of the compound; format: physicochemical
[9] = Chemical stability assessed as hydrolysis half life at 1.5 mg at pH 1.4 measured at 24 hrs interval for 12 days by 31P NMR analysis; format: physicochemical
Method in brief: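 1.5 mg in 0.2 M HCl/KCl with D2O, pH adjusted to 1.4, kept at 37 °C. 31P NMR spectra, 500 scans each, were recorded about every 24 h for 12 days to obtain half-life.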

[10] = biological target: T1, Ectonucleotide pyrophosphatase/phosphodiesterase family member 3 (Homo sapiens); assay: Activity of human NPP3 expressed in human 293T cells assessed as drug hydrolysis at 100 uM after 20 mins by reverse-phase HPLC relative to p-nitrophenyl-thymidine-5-monophosphate; format: cell-based; set-up: scale not given: the % may be the effect or the level left
Method in brief: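 Crude extract of 293T cells transfected with human NPP1 or NPP3, pre-incubated 3 min at 37 °C in 1 mM CaCl2, 140 mM NaCl, 5 mM KCl, 50 mM Tris pH 8.5. Substrate at 100 µM final for 20 min, stopped in ice-cold perchloric acid and neutralized with KOH. Loss of analogue quantified by reverse-phase HPLC with ion-pair phosphate mobile phase pH 7.0. pnp-TMP (p-nitrophenol at 410 nm) served as the 100% reference.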

P2Y purinoceptor 4 = P2Y purinoceptor 4 (Homo sapiens, UniProt P51582); assay: Agonist activity at human P2Y4 receptor expressed in human 1321N1 cells assessed as increase in intracellular calcium concentration by dual-excitation spectrofluorimetric analysis; format: functional, cell-based; method in brief: as §2
Chain of P2Y purinoceptor 4 (P51582 whole entry): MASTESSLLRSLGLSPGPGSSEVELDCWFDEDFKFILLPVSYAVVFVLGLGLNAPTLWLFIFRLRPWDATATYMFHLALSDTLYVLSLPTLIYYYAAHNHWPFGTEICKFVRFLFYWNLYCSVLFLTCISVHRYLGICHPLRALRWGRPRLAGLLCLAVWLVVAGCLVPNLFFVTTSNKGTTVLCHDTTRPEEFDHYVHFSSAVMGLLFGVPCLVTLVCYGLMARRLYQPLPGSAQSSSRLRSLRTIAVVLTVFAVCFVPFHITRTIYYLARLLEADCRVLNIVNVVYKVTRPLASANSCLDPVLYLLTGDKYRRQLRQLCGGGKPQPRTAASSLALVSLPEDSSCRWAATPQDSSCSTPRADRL

| SMILES | Activity [2] | Activity [3] | Activity (P2Y purinoceptor 2 [4]) | Activity [5] | Activity [6] | Activity (P2Y purinoceptor 2 [7]) | Activity [10] | Activity (P2Y purinoceptor 4) | Stability [1] | EC50 (P2Y purinoceptor 1) | t1/2 (Serum) | pKa [8] | half-life [9] |
| --- | --- | --- | --- | --- | --- | --- | --- | --- | --- | --- | --- | --- | --- |
| CSc1nc(N)c2ncn([C@@H]3O[C@H](COP(=O)(O)OP(=O)(O)CP(=O)(O)O)[C@@H](O)[C@H]3O)c2n1 | inactive | inactive | inactive | inactive | inactive | inactive | 10% | inactive | Stable | 0.08 µM | 12.7 h | 8.4 | 65 h |
| BP(=O)(OC[C@H]1O[C@@H](n2cnc3c(N)ncnc32)[C@H](O)[C@@H]1O)OP(=O)(O)CP(=O)(O)O (some centres undefined) | inactive | inactive | inactive |  | inactive | inactive | 0% | inactive |  |  |  |  |  |
| BP(=O)(OC[C@H]1O[C@@H](n2cnc3c(N)nc(SC)nc32)[C@H](O)[C@@H]1O)OP(=O)(O)CP(=O)(O)O (single isomer, unassigned; diastereomer B) | inactive | inactive | inactive | inactive | inactive | inactive | 0% | inactive |  |  |  |  |  |

Second part, led by results:

| Activity [2] | Activity [3] | Activity (P2Y purinoceptor 2 [4]) | Activity [5] | Activity [6] | Activity (P2Y purinoceptor 2 [7]) | Activity [10] | Activity (P2Y purinoceptor 4) | SMILES | Stability [1] | EC50 (P2Y purinoceptor 1) | t1/2 (Serum) | pKa [8] | half-life [9] |
| --- | --- | --- | --- | --- | --- | --- | --- | --- | --- | --- | --- | --- | --- |
| inactive | inactive | inactive | inactive | inactive | inactive | 9.9% | inactive | BP(=O)(OC[C@H]1O[C@@H](n2cnc3c(N)nc(SC)nc32)[C@H](O)[C@@H]1O)OP(=O)(O)CP(=O)(O)O (single isomer, unassigned; diastereomer A) |  |  |  |  |  |
| inactive | inactive | inactive | inactive | inactive | inactive | 3% | inactive | BP(=O)(OC[C@H]1O[C@@H](n2cnc3c(N)ncnc32)[C@H](O)[C@@H]1O)OP(=O)(O)CP(=O)(O)O (single isomer, unassigned; diastereomer B) |  |  |  |  |  |
